# Positions of bridges follow the written chain, without caps; N, C: chain ends. Residues, ends and D or L forms follow the SMILES beside them.
# Tests used:
# [1] = Apparent solubility by absorbance at 280 nm; format: physicochemical; conditions: PBS pH 7.4, absorbance at 280 nm
# Summary of the method: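 About 1 mg test peptide in 200 μL PBS pH 7.4; upper reportable limit 5 mg/mL. Vortexed 30 s, centrifuged 13000g for 5 min. Supernatant A280 converted to concentration by Beer–Lambert, using extinction coefficients from each peptide's Trp and Tyr count. Samples kept at 4 °C and re-read at 24 and 48 h. Mean and standard deviation of three readings per sample.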
# complement C3 = complement C3 (Homo sapiens, UniProt P01024); experiment: Complement inhibition across biochemical and functional assays; conditions: C3b ELISA, C5b-9 ELISA, hemolytic assay
# Chain of complement C3 (P01024 23-667 limits assumed): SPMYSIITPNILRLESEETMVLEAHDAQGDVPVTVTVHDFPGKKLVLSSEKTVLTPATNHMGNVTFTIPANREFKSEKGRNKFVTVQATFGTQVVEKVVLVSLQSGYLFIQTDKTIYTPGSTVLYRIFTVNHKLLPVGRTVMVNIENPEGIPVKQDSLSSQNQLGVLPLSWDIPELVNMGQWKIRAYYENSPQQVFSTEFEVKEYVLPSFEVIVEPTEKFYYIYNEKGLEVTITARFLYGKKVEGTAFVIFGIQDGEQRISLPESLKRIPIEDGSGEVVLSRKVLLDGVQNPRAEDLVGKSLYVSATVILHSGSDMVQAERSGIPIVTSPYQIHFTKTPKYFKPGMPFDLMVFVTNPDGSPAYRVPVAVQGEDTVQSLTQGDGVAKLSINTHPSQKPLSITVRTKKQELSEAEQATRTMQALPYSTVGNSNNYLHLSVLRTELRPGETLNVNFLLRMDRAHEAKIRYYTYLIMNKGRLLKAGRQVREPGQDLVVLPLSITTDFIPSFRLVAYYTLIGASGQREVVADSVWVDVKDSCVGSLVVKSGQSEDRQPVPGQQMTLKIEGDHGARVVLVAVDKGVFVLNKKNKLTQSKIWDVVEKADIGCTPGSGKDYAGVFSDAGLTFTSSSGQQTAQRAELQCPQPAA
# Chain of complement C3 (P01024 672-1663 partner limits assumed): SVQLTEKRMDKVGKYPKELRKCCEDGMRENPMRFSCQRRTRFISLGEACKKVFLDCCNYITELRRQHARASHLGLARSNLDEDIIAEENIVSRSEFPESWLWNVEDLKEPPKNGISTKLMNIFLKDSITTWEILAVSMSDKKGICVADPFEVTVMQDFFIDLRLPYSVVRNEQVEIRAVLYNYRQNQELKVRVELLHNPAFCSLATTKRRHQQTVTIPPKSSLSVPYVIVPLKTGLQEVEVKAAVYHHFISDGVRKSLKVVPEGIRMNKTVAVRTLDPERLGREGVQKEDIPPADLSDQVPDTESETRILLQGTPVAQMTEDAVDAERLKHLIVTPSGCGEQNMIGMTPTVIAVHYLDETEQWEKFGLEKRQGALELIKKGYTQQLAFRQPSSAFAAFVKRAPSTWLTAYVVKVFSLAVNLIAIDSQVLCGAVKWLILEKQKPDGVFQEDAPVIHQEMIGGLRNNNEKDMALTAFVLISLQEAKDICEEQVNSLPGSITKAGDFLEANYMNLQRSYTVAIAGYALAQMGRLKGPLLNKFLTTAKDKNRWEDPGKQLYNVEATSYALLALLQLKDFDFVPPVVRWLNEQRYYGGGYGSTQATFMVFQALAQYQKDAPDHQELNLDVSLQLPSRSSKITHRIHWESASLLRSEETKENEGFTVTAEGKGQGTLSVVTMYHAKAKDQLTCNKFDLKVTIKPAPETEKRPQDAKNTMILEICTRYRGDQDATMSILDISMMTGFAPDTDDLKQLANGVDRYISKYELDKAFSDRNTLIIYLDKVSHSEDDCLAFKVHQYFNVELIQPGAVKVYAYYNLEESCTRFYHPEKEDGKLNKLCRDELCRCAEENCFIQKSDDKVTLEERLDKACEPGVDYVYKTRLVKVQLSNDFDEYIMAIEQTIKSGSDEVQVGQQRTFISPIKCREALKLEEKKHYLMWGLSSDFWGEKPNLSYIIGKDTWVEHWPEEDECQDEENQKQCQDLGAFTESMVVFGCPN
# [2] = phase II, NCT00473928 and NCT01157065; cited from earlier work
SMILES,"Solubility, in words [1]","Complement inhibitory activity relative to controls, in words (complement C3)",Retinal thickness in AMD patients in comparison to ranibizumab [2]
"CC[C@H](C)[C@H](NC(C)=O)C(=O)N[C@H]1CSSC[C@@H](C(=O)N[C@H](C(N)=O)[C@@H](C)O)NC(=O)[C@H](CCCNC(=N)N)NC(=O)[C@H](Cc2c[nH]cn2)NC(=O)[C@@](C)(CC)NC(=O)CNC(=O)[C@H](Cc2c[nH]c3ccccc23)NC(=O)[C@H](CC(=O)O)NC(=O)[C@H](CCC(N)=O)NC(=O)[C@H](Cc2c[nH]c3ccccc23)NC(=O)[C@H](C(C)C)NC1=O [Peptide 3, Ac- ICV W QDWG{Rea}HRCT-NH2]",greatly improved aqueous solubility,inhibitory activity similar to meW4A9,–
"C=CC[C@@]1(C)NC(=O)CNC(=O)[C@H](Cc2c[nH]c3ccccc23)NC(=O)[C@H](CC(=O)O)NC(=O)[C@H](CCC(N)=O)NC(=O)[C@H](Cc2c[nH]c3ccccc23)NC(=O)[C@H](C(C)C)NC(=O)[C@@H](NC(=O)[C@@H](NC(C)=O)[C@@H](C)CC)CSSC[C@@H](C(=O)N[C@H](C(N)=O)[C@@H](C)O)NC(=O)[C@H](CCCNC(=N)N)NC(=O)[C@H](Cc2c[nH]cn2)NC1=O [Peptide 4, Ac- ICV W QDWG{Aal}HRCT-NH2]",greatly improved aqueous solubility,inhibitory activity similar to meW4A9,–
"CC[C@H](C)[C@H](NC(C)=O)C(=O)N[C@H]1CSSC[C@@H](C(=O)N[C@H](C(N)=O)[C@@H](C)O)NC(=O)[C@H](CCCNC(=N)N)NC(=O)[C@H](Cc2c[nH]cn2)NC(=O)[C@](C)(CC)NC(=O)CNC(=O)[C@H](Cc2c[nH]c3ccccc23)NC(=O)[C@H](CC(=O)O)NC(=O)[C@H](CCC(N)=O)NC(=O)[C@H](Cc2c[nH]c3ccccc23)NC(=O)[C@H](C(C)C)NC1=O [Peptide 5, Ac- ICV W QDWG{Sea}HRCT-NH2]",greatly improved aqueous solubility,inhibitory activity similar to meW4A9,–
"CC(=O)N[C@@H](CC(N)=O)C(=O)N[C@@H](CC(N)=O)C(=O)N[C@@H](CC(C)C)C(=O)N[C@H]1CSSC[C@@H](C(=O)N[C@H](C(N)=O)[C@@H](C)O)NC(=O)[C@H](CCCNC(=N)N)NC(=O)[C@H](Cc2c[nH]cn2)NC(=O)[C@H](C)NC(=O)CNC(=O)[C@H](Cc2c[nH]c3ccccc23)NC(=O)[C@H](CC(=O)O)NC(=O)[C@H](CCC(N)=O)NC(=O)[C@H](Cc2c[nH]c3ccccc23)NC(=O)[C@H](C(C)C)NC1=O [Peptide 7, Ac-NNLCV W QDWG A HRCT-NH2] (Ac-NNLCVWQDWGAHRCT-NH2; disulfide 4-14)",greatly improved aqueous solubility,inhibitory activity similar to meW4A9,–
"CC(=O)N[C@@H](CC(N)=O)C(=O)N[C@@H](CCCNC(=N)N)C(=O)N[C@@H](CC(C)C)C(=O)N[C@H]1CSSC[C@@H](C(=O)N[C@H](C(N)=O)[C@@H](C)O)NC(=O)[C@H](CCCNC(=N)N)NC(=O)[C@H](Cc2c[nH]cn2)NC(=O)[C@H](C)NC(=O)CNC(=O)[C@H](Cc2c[nH]c3ccccc23)NC(=O)[C@H](CC(=O)O)NC(=O)[C@H](CCC(N)=O)NC(=O)[C@H](Cc2c[nH]c3ccccc23)NC(=O)[C@H](C(C)C)NC1=O [Peptide 8, Ac-NRLCV W QDWG A HRCT-NH2] (Ac-NRLCVWQDWGAHRCT-NH2; disulfide 4-14)",greatly improved aqueous solubility,inhibitory activity similar to meW4A9,–
"CC[C@H](C)[C@H](NC(=O)[C@H](CO)NC(=O)[C@H](CCCNC(=N)N)NC(C)=O)C(=O)N[C@H]1CSSC[C@@H](C(=O)N[C@H](C(N)=O)[C@@H](C)O)NC(=O)[C@H](CCCNC(=N)N)NC(=O)[C@H](Cc2c[nH]cn2)NC(=O)[C@H](C)NC(=O)CNC(=O)[C@H](Cc2c[nH]c3ccccc23)NC(=O)[C@H](CC(=O)O)NC(=O)[C@H](CCC(N)=O)NC(=O)[C@H](Cc2c[nH]c3ccccc23)NC(=O)[C@H](C(C)C)NC1=O [Peptide 9, Ac-RSICV W QDWG A HRCT-NH2]",greatly improved aqueous solubility,inhibitory activity similar to meW4A9,–
"CC[C@H](C)[C@H](NC(C)=O)C(=O)N[C@H]1CSSC[C@@H](C(=O)N[C@H](C(N)=O)[C@@H](C)O)NC(=O)[C@H](CCCNC(=N)N)NC(=O)[C@H](Cc2c[nH]cn2)NC(=O)[C@H](C)NC(=O)CNC(=O)[C@H](Cc2c[nH]c3ccccc23)NC(=O)[C@H](CC(=O)O)NC(=O)[C@H](CCC(N)=O)NC(=O)[C@H](Cc2cn(C)c3ccccc23)NC(=O)[C@H](C(C)C)NC1=O [meW4A9, Ac- ICV{meW}QDWG A HRCT-NH2]",–,–,did not yield reduced retinal thickness
